Laboratory results as given in publication PMC7547215 (Proceedings of the National Academy of Sciences of the …, 2020).
Where two headings read alike, the source gives them in different places. One block for each compound: values may come before it.

What was measured:
porcine RNase L [1] = biological target: T1, porcine RNase L (Sus scrofa, UniProt A5H025); assay: Fluorescence-based RNase L endoribonuclease cleavage assay; assay type: biochemical
T1 sequence (A5H025 1-743): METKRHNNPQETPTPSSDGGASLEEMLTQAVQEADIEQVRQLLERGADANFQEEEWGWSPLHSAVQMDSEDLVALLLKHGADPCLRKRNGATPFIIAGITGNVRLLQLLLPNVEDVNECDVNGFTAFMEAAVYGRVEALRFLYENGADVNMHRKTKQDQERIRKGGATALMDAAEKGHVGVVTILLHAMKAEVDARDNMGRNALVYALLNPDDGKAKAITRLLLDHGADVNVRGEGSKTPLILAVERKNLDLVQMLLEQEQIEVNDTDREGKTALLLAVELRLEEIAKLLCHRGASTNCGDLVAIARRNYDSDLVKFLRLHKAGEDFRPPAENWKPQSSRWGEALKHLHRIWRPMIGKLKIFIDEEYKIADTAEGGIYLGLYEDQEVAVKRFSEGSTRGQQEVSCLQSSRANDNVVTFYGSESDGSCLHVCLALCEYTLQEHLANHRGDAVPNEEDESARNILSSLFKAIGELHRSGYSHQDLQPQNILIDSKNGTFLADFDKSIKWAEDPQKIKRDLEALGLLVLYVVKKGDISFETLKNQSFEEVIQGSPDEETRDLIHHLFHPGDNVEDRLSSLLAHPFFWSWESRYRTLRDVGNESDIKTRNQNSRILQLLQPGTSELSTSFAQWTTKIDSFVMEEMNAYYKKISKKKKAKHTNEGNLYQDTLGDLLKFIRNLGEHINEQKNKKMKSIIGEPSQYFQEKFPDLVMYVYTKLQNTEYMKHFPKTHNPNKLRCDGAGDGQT

murine IRE1 = murine IRE1 (Mus musculus, UniProt Q9EQY0); assay: Fluorescence-based IRE1 endoribonuclease cleavage assay; assay type: biochemical
Human CK2a = Human CK2a (Homo sapiens, UniProt P68400); assay: In vitro inhibition of CK2α kinase activity; assay type: biochemical
porcine RNase L [2] = biological target: T1, porcine RNase L; assay: BODIPY-ATP fluorescence polarization binding/competition assay
[3] = biological target: T2, RNase L in human A549 cells (Homo sapiens, UniProt Q05823); assay: rRNA cleavage after pIC transfection in A549 cells; assay type: cell-based
T2 sequence (Q05823 1-741): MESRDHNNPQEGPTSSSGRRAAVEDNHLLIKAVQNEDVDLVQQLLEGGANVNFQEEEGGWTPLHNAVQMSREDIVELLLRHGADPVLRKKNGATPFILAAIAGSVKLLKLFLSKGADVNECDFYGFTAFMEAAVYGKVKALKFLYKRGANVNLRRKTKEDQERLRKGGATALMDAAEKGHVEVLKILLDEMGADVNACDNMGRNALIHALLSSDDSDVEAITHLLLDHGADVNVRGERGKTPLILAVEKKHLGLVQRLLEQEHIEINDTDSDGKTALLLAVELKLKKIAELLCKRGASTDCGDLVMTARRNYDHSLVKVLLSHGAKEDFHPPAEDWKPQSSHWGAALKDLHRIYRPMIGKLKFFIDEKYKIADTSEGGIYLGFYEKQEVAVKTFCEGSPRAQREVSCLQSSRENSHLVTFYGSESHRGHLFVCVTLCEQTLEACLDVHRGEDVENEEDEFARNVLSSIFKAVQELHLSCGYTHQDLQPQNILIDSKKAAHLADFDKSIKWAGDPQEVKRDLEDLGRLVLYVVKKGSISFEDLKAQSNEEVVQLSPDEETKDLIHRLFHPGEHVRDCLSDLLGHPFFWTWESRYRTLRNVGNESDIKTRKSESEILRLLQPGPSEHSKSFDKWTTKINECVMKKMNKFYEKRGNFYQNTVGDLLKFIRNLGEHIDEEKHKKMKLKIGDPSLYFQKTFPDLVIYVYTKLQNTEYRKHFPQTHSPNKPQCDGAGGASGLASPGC

A549 cells = assay: Cell survival; assay type: cell-based, human; conditions: up to 25 μM (SU 3 to 25 μM), over 30 h
Procedure, shortened: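 Human A549 cells cultured with test compound across a concentration series. Dye-labelled cells imaged in real time, and percent survival calculated. Mean ± SD of three survival profiles.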

[4] = system: casein kinase IIalpha (CK2α); conditions: cited from earlier work
glycogen phosphorylase b = conditions: read-out: IC50, glycogen phosphorylase b; cited from earlier work
porcine RNase L H680N = assay: Differential scanning fluorimetry; assay type: binding
RNase L [5] = conditions: read-out: IC50, ribonuclease activity of RNase L in vitro; cited from earlier work
RNase L [6] = conditions: cited from earlier work

Sequence of murine IRE1 (Q9EQY0 21-977): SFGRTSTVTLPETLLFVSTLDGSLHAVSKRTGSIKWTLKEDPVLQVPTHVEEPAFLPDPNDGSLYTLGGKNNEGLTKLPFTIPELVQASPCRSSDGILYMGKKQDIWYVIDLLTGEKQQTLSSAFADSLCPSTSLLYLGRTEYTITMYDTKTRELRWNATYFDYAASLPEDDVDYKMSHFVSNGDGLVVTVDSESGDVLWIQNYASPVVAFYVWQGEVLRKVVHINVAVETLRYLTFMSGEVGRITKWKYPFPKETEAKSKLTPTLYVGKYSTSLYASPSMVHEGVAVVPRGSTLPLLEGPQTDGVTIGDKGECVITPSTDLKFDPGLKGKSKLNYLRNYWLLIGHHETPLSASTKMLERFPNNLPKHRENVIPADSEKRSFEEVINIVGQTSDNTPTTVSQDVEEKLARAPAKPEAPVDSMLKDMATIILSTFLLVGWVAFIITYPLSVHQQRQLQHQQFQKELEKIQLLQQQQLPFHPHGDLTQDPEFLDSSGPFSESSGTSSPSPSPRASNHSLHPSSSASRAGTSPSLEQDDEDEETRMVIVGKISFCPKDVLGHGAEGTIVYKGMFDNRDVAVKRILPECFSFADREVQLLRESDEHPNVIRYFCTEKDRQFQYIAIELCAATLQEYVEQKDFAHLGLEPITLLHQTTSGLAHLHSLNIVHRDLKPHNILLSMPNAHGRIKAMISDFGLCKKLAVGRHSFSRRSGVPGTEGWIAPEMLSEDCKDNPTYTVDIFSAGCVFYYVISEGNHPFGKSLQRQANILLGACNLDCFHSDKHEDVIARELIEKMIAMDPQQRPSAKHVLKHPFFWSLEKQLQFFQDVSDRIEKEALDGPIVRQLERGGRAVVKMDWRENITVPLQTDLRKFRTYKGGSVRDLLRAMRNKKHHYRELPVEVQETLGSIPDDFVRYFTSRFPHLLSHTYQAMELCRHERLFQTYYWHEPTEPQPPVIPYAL
Sequence of Human CK2a (P68400 whole entry): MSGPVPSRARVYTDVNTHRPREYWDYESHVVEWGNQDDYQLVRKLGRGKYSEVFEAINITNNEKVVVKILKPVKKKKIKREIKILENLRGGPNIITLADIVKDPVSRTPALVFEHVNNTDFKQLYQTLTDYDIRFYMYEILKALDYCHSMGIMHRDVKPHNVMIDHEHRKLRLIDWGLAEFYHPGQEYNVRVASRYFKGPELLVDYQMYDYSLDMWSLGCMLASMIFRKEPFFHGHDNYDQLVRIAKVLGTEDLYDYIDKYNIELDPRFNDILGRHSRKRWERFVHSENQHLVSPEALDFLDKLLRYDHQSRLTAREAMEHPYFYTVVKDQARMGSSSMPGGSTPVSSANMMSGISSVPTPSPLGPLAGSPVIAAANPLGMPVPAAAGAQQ

Structure (SMILES): O=c1oc2c(O)c(O)cc3c(=O)oc4c(O)c(O)cc1c4c23 [EA, ellagic acid]
IC50 (porcine RNase L [1]; IC50, RNase L ribonuclease activity, 10-point dose–response, commercially sourced fresh powder, Fig. 1C, mean ± SEM of four curves): 73.5 ± 0.2 nM | IC50 (murine IRE1): 270.6 ± 0.1 nM | IC50 (Human CK2a): 419 nM | Competitive displacement of BODIPY-ATP from RNase L (porcine RNase L [2]): neither EA nor VAL could competitively displace | Decrease in potency in cells relative to in vitro against porcine RNase L ([3]; A549 and L929 cell lines): ~1,000 fold | pIC-induced RNA cleavage pattern ([3]; A549 cells, 3 h preincubation, 12 ng/mL pIC for 2 h): progressively reduced in a concentration-dependent manner | Cytotoxicity (A549 cells): not cytotoxic | Potency of casein kinase II inhibition [4]: 20 nM | IC50 ([4]; read-out: IC50, casein kinase IIalpha (CK2α)): 40 nM | IC50 (glycogen phosphorylase b): 3200 nM

Thermal stabilization of purified RNase L by ligand on its own (porcine RNase L H680N): pronounced stabilization | ΔTm of RNase L (porcine RNase L H680N; named ligand(s) vs RNase L alone, SI Fig. S7, listed as ATP/MgCl2): 6 ± 0.2 °C
Structure (SMILES): Nc1ncnc2c1ncn2[C@@H]1O[C@H](COP(=O)(O)OP(=O)(O)OP(=O)(O)O)[C@@H](O)[C@H]1O [ATP]

Structure (SMILES): CCN(CC)CCNC(=O)c1c(C)[nH]c(/C=C2\C(=O)Nc3ccc(F)cc32)c1C [sunitinib]
Cytotoxicity (A549 cells): considerable cytotoxicity | IC50 (RNase L [5]): 1400 nM | Concentration required for the repression of RNase L cleavage activity (RNase L [6]; in cells): ~5 µM | IC50 (RNase L [6]; read-out: IC50, antiviral function of RNase L in cells): 1000 nM

Effect on RNase L ribonuclease activity (porcine RNase L [1]; Fig. 2): ineffective at complete inhibition | Effect on IRE1 ribonuclease activity (murine IRE1; Fig. 2): ineffective at complete inhibition
Structure (SMILES): Nc1ccc2ccc3c(N)ccc4ccc1c2c43 [1,6-diaminopyrene]
